Laboratory results from ChEMBL document CHEMBL1154416, “Haemophilus ducreyi is resistant to human antimicrobial peptides” (2007).
The source made the active and inactive calls. The calls are words filed in the database; no cut-off is given here. Where a SMILES comes first, the peptide text is derived from it. Bridges are numbered along the chain shown (N, C = ends).

Legend:
[1] = tested on: [Haemophilus] ducreyi; experiment: Bactericidal activity against Haemophilus ducreyi 35000HP assessed as survival at 2 ug/ml by antibacterial susceptibility test relative to control; format: functional, organism-based
Procedure, shortened: (§1)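 Viable bacteria counted by plating. Survival expressed as percentage of peptide-free control wells. Means ± standard errors of three independent assays; mixed-model analysis with Sidak adjustment, P<0.05.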

[2] = tested on: [Haemophilus] ducreyi; experiment: Bactericidal activity against Haemophilus ducreyi 35000HP assessed as survival at 20 ug/ml by antibacterial susceptibility test relative to control; format: functional, organism-based; procedure, shortened: as §1
[3] = tested on: [Haemophilus] ducreyi; experiment: Bactericidal activity against Haemophilus ducreyi CIP542 assessed as survival at 0.2 ug/ml by antibacterial susceptibility test relative to control; format: functional; procedure, shortened: as §1
[4] = tested on: [Haemophilus] ducreyi; experiment: Bactericidal activity against Haemophilus ducreyi CIP542 assessed as survival at 20 ug/ml by antibacterial susceptibility test relative to control; format: functional, organism-based; procedure, shortened: as §1
[5] = tested on: [Haemophilus] ducreyi; experiment: Bactericidal activity against Haemophilus ducreyi 35000HP assessed as survival at 0.2 ug/ml by antibacterial susceptibility test relative to control; format: functional; procedure, shortened: as §1
[6] = tested on: Escherichia coli; experiment: Bactericidal activity against Escherichia coli ML35 assessed as survival at 20 ug/ml relative to control; format: functional; procedure, shortened: as §1
[7] = tested on: [Haemophilus] ducreyi; experiment: Bactericidal activity against Haemophilus ducreyi CIP542 after 48 to 72 hrs by radial diffusion assay; format: functional; conditions: read-out: MEC
Procedure, shortened: (§2)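 Radial diffusion assay with salts omitted from the agarose underlay. Activity units are taken from inhibition zones around peptide-loaded wells. MEC is the x intercept of the best-fit line of activity against peptide concentration. Where fewer than two concentrations were active, MEC is recorded as >158 μg/ml, the assay's upper limit. Values are means of three independent assays, each run in duplicate.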

[8] = tested on: [Haemophilus] ducreyi; experiment: Bactericidal activity against Haemophilus ducreyi 35000HP assessed as survival at 2 ug/ml relative to control; format: functional; procedure, shortened: as §1
[9] = tested on: Escherichia coli; experiment: Bactericidal activity against Escherichia coli ML35 after 48 to 72 hrs by radial diffusion assay; format: functional; conditions: read-out: MEC; procedure, shortened: as §2
[10] = tested on: [Haemophilus] ducreyi; experiment: Bactericidal activity against Haemophilus ducreyi 35000HP after 48 to 72 hrs by radial diffusion assay; format: functional; conditions: read-out: MEC; procedure, shortened: as §2
[11] = tested on: Escherichia coli; experiment: Bactericidal activity against Escherichia coli ML35 assessed as survival at 0.5 ug/ml by twofold serial dilution assay relative to control; format: functional
Procedure, shortened: (§3)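 Mid-log-phase cells were suspended in 10 mM sodium phosphate (pH 7.4) with 1% brain-heart infusion broth and exposed to peptide dilutions for 1 h, at 33°C for H. ducreyi or 37°C for E. coli. Survivors were counted by plating, and survival was expressed as a percent of peptide-free control wells. Values are means of three independent assays.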

[12] = tested on: [Haemophilus] ducreyi; experiment: Bactericidal activity against Haemophilus ducreyi 35000HP assessed as survival at 0.5 ug/ml by twofold serial dilution assay relative to control; format: functional; procedure, shortened: as §3
[13] = tested on: Escherichia coli; experiment: Bactericidal activity against Escherichia coli ML35 assessed as survival at 2 ug/ml by tenfold serial dilution assay relative to control; format: functional; procedure, shortened: as §3
[14] = tested on: [Haemophilus] ducreyi; experiment: Bactericidal activity against Haemophilus ducreyi 35000HP assessed as survival at 2 ug/ml by tenfold serial dilution assay relative to control; format: functional; procedure, shortened: as §3

CC[C@H](C)[C@@H]1NC(=O)[C@H](CCCNC(=N)N)NC(=O)[C@H](Cc2ccc(O)cc2)NC(=O)[C@H](CCC(=O)O)NC(=O)[C@H](CCC(N)=O)NC(=O)[C@H](CO)NC(=O)[C@H](CCCNC(=N)N)NC(=O)[C@@H]2CSSC[C@@H](C(=O)N[C@@H](CC(C)C)C(=O)N[C@@H](CCCNC(=N)N)C(=O)N[C@@H](CCCCN)C(=O)O)NC(=O)[C@@H]3NC(=O)[C@H](C)NC(=O)[C@H](Cc4ccc(O)cc4)NC(=O)[C@H]([C@@H](C)O)NC(=O)[C@H](CC(N)=O)NC(=O)[C@H]4CCCN4C(=O)[C@H](CSSC[C@H](NC(=O)[C@H](CCCNC(=N)N)NC(=O)[C@H](C)NC(=O)[C@H]([C@@H](C)O)NC(=O)CNC(=O)[C@H](Cc4ccc(O)cc4)NC(=O)CNC(=O)[C@@H](NC(=O)[C@@H](NC(=O)[C@H](CCCNC(=N)N)NC(=O)[C@H](CC(=O)O)NC(=O)[C@H](CC(C)C)NC(=O)[C@@H](N)CCC(=O)O)[C@@H](C)CC)CSS3)C(=O)N[C@@H](CCCNC(=N)N)C(=O)N[C@@H](CCCCN)C(=O)N[C@@H](CCCCN)C(=O)N2)NC(=O)[C@H](CCCNC(=N)N)NC(=O)CNC1=O
Activity [1]: inactive | Activity [2]: inactive | Activity [3]: inactive | Activity [4]: inactive | Activity [5]: inactive

CC[C@H](C)[C@@H]1NC(=O)[C@@H]2CSSC[C@@H]3NC(=O)[C@H](Cc4ccccc4)NC(=O)[C@H](C)NC(=O)[C@H](Cc4c[nH]c5ccccc45)NC(=O)[C@H](CC(C)C)NC(=O)[C@H](CCCNC(=N)N)NC(=O)CNC(=O)[C@H](CCC(N)=O)NC(=O)[C@H](Cc4ccc(O)cc4)NC(=O)[C@H]([C@@H](C)CC)NC(=O)[C@H](CSSC[C@H](NC(=O)[C@H](Cc4ccc(O)cc4)NC(=O)[C@@H](N)CSSC[C@@H](C(=O)O)NC3=O)C(=O)N[C@@H](CCCNC(=N)N)C(=O)N[C@@H]([C@@H](C)CC)C(=O)N3CCC[C@H]3C(=O)N[C@@H](C)C(=O)N2)NC(=O)[C@H]([C@@H](C)O)NC(=O)CNC(=O)[C@H](Cc2ccc(O)cc2)NC(=O)[C@H](CCCNC(=N)N)NC(=O)[C@H](CCCNC(=N)N)NC(=O)[C@H](CCC(=O)O)NC(=O)CNC(=O)[C@H](C)NC1=O (H-CYCRIPACIAGERRYGTCIYQGRLWAFCC-OH; disulfide 1-29, 3-18, 8-28)
Activity [1]: inactive | Activity [2]: inactive | Activity [3]: inactive | Activity [4]: inactive | Activity [5]: inactive | Activity [6]: 10%

CC[C@H](C)[C@@H]1NC(=O)[C@H](CCCCN)NC(=O)[C@H]([C@@H](C)O)NC(=O)[C@H](Cc2ccccc2)NC(=O)[C@H]([C@@H](C)CC)NC(=O)[C@@H]2CCCN2C(=O)[C@@H]2CSSC[C@@H](C(=O)N[C@@H](CCCCN)C(=O)O)NC(=O)[C@@H]3CSSC[C@H](NC(=O)[C@H](CC(N)=O)NC(=O)[C@H](Cc4ccc(O)cc4)NC(=O)[C@H](Cc4cnc[nH]4)NC(=O)[C@@H](N)CC(=O)O)C(=O)N[C@@H](C(C)C)C(=O)N[C@@H](CO)C(=O)N[C@@H](CO)C(=O)NCC(=O)NCC(=O)N[C@@H](CCC(N)=O)C(=O)N[C@@H](CSSC[C@H](NC(=O)[C@H]([C@@H](C)O)NC(=O)CNC(=O)[C@H](CCC(N)=O)NC1=O)C(=O)N[C@@H](Cc1ccc(O)cc1)C(=O)N[C@@H](CCCNC(=N)N)C(=O)NCC(=O)N[C@@H](CCCCN)C(=O)N[C@@H](C)C(=O)N[C@@H](CCCCN)C(=O)N3)C(=O)N[C@@H](CC(C)C)C(=O)N[C@@H](Cc1ccc(O)cc1)C(=O)N[C@@H](CO)C(=O)N[C@@H](C)C(=O)N2 (H-DHYNCVSSGGQCLYSACPIFTKIQGTCYRGKAKCCK-OH; disulfide 5-34, 12-27, 17-35)
Activity [1]: inactive | Activity [2]: inactive | Activity [3]: inactive | Activity [4]: inactive | Activity [5]: inactive

CC[C@H](C)[C@@H]1NC(=O)[C@H](CCCNC(=N)N)NC(=O)[C@H](Cc2ccc(O)cc2)NC(=O)[C@H](CCC(=O)O)NC(=O)[C@H](CCC(N)=O)NC(=O)[C@H](CO)NC(=O)[C@H](CCCNC(=N)N)NC(=O)[C@@H]2CSSC[C@@H](C(=O)N[C@@H](CC(C)C)C(=O)N[C@@H](CCCNC(=N)N)C(=O)N[C@@H](CCCCN)C(=O)O)NC(=O)[C@@H]3CSSC[C@H](NC(=O)[C@@H](NC(=O)[C@H](CCCNC(=N)N)NC(=O)[C@H](CC(=O)O)NC(=O)[C@H](CC(C)C)NC(=O)[C@@H](N)CCC(=O)O)[C@@H](C)CC)C(=O)NCC(=O)N[C@@H](Cc4ccc(O)cc4)C(=O)NCC(=O)N[C@@H]([C@@H](C)O)C(=O)N[C@@H](C)C(=O)N[C@@H](CCCNC(=N)N)C(=O)N[C@@H](CSSC[C@H](NC(=O)[C@H](CCCNC(=N)N)NC(=O)CNC1=O)C(=O)N1CCC[C@H]1C(=O)N[C@@H](CC(N)=O)C(=O)N[C@@H]([C@@H](C)O)C(=O)N[C@@H](Cc1ccc(O)cc1)C(=O)N[C@@H](C)C(=O)N3)C(=O)N[C@@H](CCCNC(=N)N)C(=O)N[C@@H](CCCCN)C(=O)N[C@@H](CCCCN)C(=O)N2 (H-ELDRICGYGTARCRKKCRSQEYRIGRCPNTYACCLRK-OH; disulfide 6-33, 13-27, 17-34)
minimal effective concentration [7]: > 158 µg/mL | Activity [8]: >84% | minimal effective concentration [9]: 12.6 µg/mL | minimal effective concentration [10]: > 158 µg/mL | Activity [6]: <7%

CC[C@H](C)[C@H](NC(=O)[C@H](CCCCN)NC(=O)[C@H](CCC(=O)O)NC(=O)[C@H](CCCCN)NC(=O)[C@H](CO)NC(=O)[C@H](CCCCN)NC(=O)[C@H](CCCNC(=N)N)NC(=O)[C@H](Cc1ccccc1)NC(=O)[C@H](Cc1ccccc1)NC(=O)[C@H](CC(=O)O)NC(=O)CNC(=O)[C@H](CC(C)C)NC(=O)[C@@H](N)CC(C)C)C(=O)NCC(=O)N[C@@H](CCCCN)C(=O)N[C@@H](CCC(=O)O)C(=O)N[C@@H](Cc1ccccc1)C(=O)N[C@@H](CCCCN)C(=O)N[C@@H](CCCNC(=N)N)C(=O)N[C@H](C(=O)N[C@H](C(=O)N[C@@H](CCC(N)=O)C(=O)N[C@@H](CCCNC(=N)N)C(=O)N[C@H](C(=O)N[C@@H](CCCCN)C(=O)N[C@@H](CC(=O)O)C(=O)N[C@@H](Cc1ccccc1)C(=O)N[C@@H](CC(C)C)C(=O)N[C@@H](CCCNC(=N)N)C(=O)N[C@@H](CC(N)=O)C(=O)N[C@@H](CC(C)C)C(=O)N[C@H](C(=O)N1CCC[C@H]1C(=O)N[C@@H](CCCNC(=N)N)C(=O)N[C@H](C(=O)N[C@@H](CCC(=O)O)C(=O)N[C@@H](CO)C(=O)O)[C@@H](C)O)C(C)C)[C@@H](C)CC)C(C)C)[C@@H](C)CC [CATHELICIDIN]
Activity [11]: 3% | Activity [1]: inactive | Activity [2]: inactive | minimal effective concentration [7]: > 158 µg/mL | Activity [3]: inactive | Activity [4]: inactive | Activity [12]: 43% | Activity [13]: 5% | Activity [5]: inactive | minimal effective concentration [9]: 6.2 µg/mL | minimal effective concentration [10]: > 158 µg/mL | Activity [14]: 16%
